Calls of active or inactive are those of the source. The calls are words filed in the database; no cut-off is given here.

The record followed here is ChEMBL document CHEMBL4265988, “Molecular tools that block maturation of the nuclear lamin A and decelerate cancer cell migration” (Bioorg Med Chem, 2018).

Data set [1] has as its target T1, CAAX prenyl protease 1 homolog (Homo sapiens) (UniProt O75844).
T1 sequence (whole entry): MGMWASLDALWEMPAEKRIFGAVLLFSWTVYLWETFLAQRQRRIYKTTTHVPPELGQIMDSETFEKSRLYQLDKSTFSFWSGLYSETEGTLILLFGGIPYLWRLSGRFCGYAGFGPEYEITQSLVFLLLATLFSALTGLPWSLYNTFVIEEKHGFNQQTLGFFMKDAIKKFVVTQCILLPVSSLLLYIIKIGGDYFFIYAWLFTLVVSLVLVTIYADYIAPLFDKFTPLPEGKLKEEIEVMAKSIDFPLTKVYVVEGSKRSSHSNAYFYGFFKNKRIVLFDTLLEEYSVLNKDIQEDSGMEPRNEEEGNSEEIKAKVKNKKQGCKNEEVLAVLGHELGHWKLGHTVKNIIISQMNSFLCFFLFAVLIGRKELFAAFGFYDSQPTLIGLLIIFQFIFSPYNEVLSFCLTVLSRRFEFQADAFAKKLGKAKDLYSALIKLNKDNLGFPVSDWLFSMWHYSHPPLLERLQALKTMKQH
As to the kind of experiment: Inhibition of ZMPSTE24 in human U2OS cells assessed as increase in intracellular accumulation of prelamin A at 10 uM after 24 hrs by Western blot analysis relative to control. Format: cell-based. The gist of the method:
(§1)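 Cells treated 24 h with 10 μM compound, lysates analysed by Western blot with prelamin A-specific antibody; prelamin A band normalised to tubulin and expressed relative to untreated control (set to 1); lopinavir run in parallel as reference.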

For data set [2], the target named is T1, CAAX prenyl protease 1 homolog (Homo sapiens). As to the kind of experiment: Inhibition of ZMPSTE24 in human HPAF2 cells assessed as increase in intracellular accumulation of prenylated prelamin A at 10 uM after 24 hrs by Western blot analysis relative to control. Format: cell-based. A digest of the protocol:
as §1
(A western blot detects proteins with antibodies after separation by electrophoresis.)

Data set [3] has the same target. As to the kind of experiment: Inhibition of ZMPSTE24 in human KP4 cells assessed as increase in intracellular accumulation of prenylated prelamin A at 10 uM after 24 hrs by Western blot analysis relative to control. Format: cell-based. The gist of the method: as §1
For data set [4], the system named is KP-4. As to the kind of experiment: Antimigratory activity against human KP4 cells at 10 uM after 10 days by crystal violet staining-based assay. Format: functional, cell-based. The gist of the method: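 Transmigration assay in KP-4 cells; test agents at single 10 μM, with lopinavir and 0.15% DMSO (vehicle) in buffer as controls.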
Data set [5] addresses T1, CAAX prenyl protease 1 homolog (Homo sapiens). As to the kind of experiment: Inhibition of ZMPSTE24 in human HCT116 cells assessed as increase in intracellular accumulation of prenylated prelamin A at 10 uM after 24 hrs by Western blot analysis relative to control. Format: cell-based. A digest of the protocol:
as §1

The target is the same in data set [6]. The data set is described as follows: Inhibition of ZMPSTE24 in human SW1990 cells assessed as increase in intracellular accumulation of prenylated prelamin A at 10 uM after 24 hrs by Western blot analysis relative to control. Format: cell-based. A digest of the protocol:
as §1

Data set [7] has as its system KP-4. The data set is described as follows: Antiproliferative activity against human KP4 cells at 10 uM after 7 days by crystal violet staining-based assay. Format: cell-based. Particulars: kp-4, 168 h. A digest of the protocol:
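Proliferation assay in KP-4 cells, single concentration 10 μM.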

Data set [8] relates to KP-4. The data set is described as follows: Induction of p21 accumulation in human KP4 cells at 10 uM after 48 hrs by Western blot method. Format: cell-based. Conditions: kp-4, 48 h.
Data set [9] relates to HPAF-II. As to the kind of experiment: Induction of p21 accumulation in human HPAF2 cells at 10 uM after 48 hrs by Western blot method. Format: cell-based.
Data set [10] deals with HPAF-II. The data set is described as follows: Downregulation of MCM6 protein expression in human HPAF2 cells at 10 uM after 48 hrs by Western blot method. Format: ADME, cell-based.
Data set [11] deals with KP-4. As to the kind of experiment: Downregulation of MCM6 protein expression in human KP4 cells at 10 uM after 48 hrs by Western blot method. Format: ADME, cell-based. Conditions: kp-4, 48 h.

Regarding `Cc1cccc(C)c1OCC(=O)N[C@@H](Cc1ccccc1)[C@@H](O)C[C@H](Cc1ccccc1)NC(=O)[C@@H](NC(=O)c1ccnc(Cl)c1)C(C)C`, the fold change (FC) in [1] amounted to 3.
Regarding `Cc1cccc(C)c1OCC(=O)N[C@@H](Cc1ccccc1)[C@@H](O)C[C@H](Cc1ccccc1)NC(=O)[C@@H](NC(=O)c1cc(Cl)cc(C(F)(F)F)c1)C(C)C`, the fold change (FC) in data set [1] was 2.4.
For `Cc1cccc(C)c1OCC(=O)N[C@@H](Cc1ccccc1)[C@@H](O)C[C@H](Cc1ccccc1)NC(=O)[C@H](C(C)C)N1CCCNC1=O`, the fold change (FC) in [1] is 1.2 to 2.1; in data set [2], 2; in data set [3] it was 2.5; in [5], 1.4; in [6], 4.9. Also, in the data set on KP-4 [4], the outcome was inactive.
As to `COc1cc(Cl)cc(C(=O)N[C@H](C(=O)N[C@@H](Cc2ccccc2)C[C@H](O)[C@H](Cc2ccccc2)NC(=O)COc2c(C)cccc2C)C(C)C)c1`, the fold change (FC) in data set [1] was found to be 2.7.
On the same count and under the same terms, the same measure for `COc1cc(C(=O)N[C@H](C(=O)N[C@@H](Cc2ccccc2)C[C@H](O)[C@H](Cc2ccccc2)NC(=O)COc2c(C)cccc2C)C(C)C)cc(C(F)(F)F)c1`: 1.4; for `Cc1cccc(C)c1OCC(=O)N[C@@H](Cc1ccccc1)[C@@H](O)C[C@H](Cc1ccccc1)NC(=O)[C@@H](NC(=O)Cc1cccnc1)C(C)C`: 1.7; for `Cc1cccc(C)c1OCC(=O)N[C@@H](Cc1ccccc1)[C@@H](O)C[C@H](Cc1ccccc1)NC(=O)[C@@H](NC(=O)c1ccc([N+](=O)[O-])o1)C(C)C`: 2.5.
`Cc1cccc(C)c1OCC(=O)N[C@@H](Cc1ccccc1)[C@@H](O)C[C@H](Cc1ccccc1)NC(=O)[C@@H](NC(=O)c1ccc2[nH]nnc2c1)C(C)C`: the fold change (FC) in data set [1] was 1.5.
For the compound `Cc1cccc(C)c1OCC(=O)N[C@@H](Cc1ccccc1)[C@@H](O)C[C@H](Cc1ccccc1)NC(=O)[C@@H](NC(=O)c1cc(C(F)(F)F)cc(C(F)(F)F)c1)C(C)C`, the fold change (FC) in data set [1] stood at 2.1.
Turning to `Cc1cccc(C)c1OCC(=O)N[C@@H](Cc1ccccc1)[C@@H](O)C[C@H](Cc1ccccc1)NC(=O)[C@@H](NC(=O)c1ccc(Br)cn1)C(C)C`, the fold change (FC) in data set [1] is 2.1.
For `Cc1cccc(C)c1OCC(=O)N[C@@H](Cc1ccccc1)[C@@H](O)C[C@H](Cc1ccccc1)NC(=O)[C@@H](NC(=O)Cc1ccc(Cl)cc1)C(C)C`, in data set [1], the fold change (FC) worked out at 2.8.
Take `Cc1cccc(C)c1OCC(=O)N[C@@H](Cc1ccccc1)[C@@H](O)C[C@H](Cc1ccccc1)NC(=O)[C@@H](NC(=O)CC1CC1)C(C)C`: in data set [1], the fold change (FC) worked out at 3.
Consider `Cc1cccc(C)c1OCC(=O)N[C@@H](Cc1ccccc1)[C@@H](O)C[C@H](Cc1ccccc1)NC(=O)[C@@H](NC(=O)C1CCC(=O)N1)C(C)C` (some centres not stated), for which, in data set [1], the fold change (FC) is 3.2.
In the case of `Cc1cccc(C)c1OCC(=O)N[C@@H](Cc1ccccc1)[C@@H](O)C[C@H](Cc1ccccc1)NC(=O)[C@@H](NC(=O)C1CCCCN1)C(C)C` (some centres not stated), in data set [1], the fold change (FC) stood at 2.
Turning to `Cc1cc(C)cc(C(=O)N[C@H](C(=O)N[C@@H](Cc2ccccc2)C[C@H](O)[C@H](Cc2ccccc2)NC(=O)COc2c(C)cccc2C)C(C)C)c1`, the fold change (FC) in data set [1] is 3.4.
In the case of `Cc1cc(OC(F)(F)F)cc(C(=O)N[C@H](C(=O)N[C@@H](Cc2ccccc2)C[C@H](O)[C@H](Cc2ccccc2)NC(=O)COc2c(C)cccc2C)C(C)C)c1`, the fold change (FC) in data set [1] came out at 2.7.
`C[C@H](NC(=O)C(Cc1ccccc1)CP(=O)(O)[C@H](Cc1ccccc1)NC(=O)OCc1ccccc1)C(=O)O` (some centres not stated): in data set [1], the inhibition entry is “inactive”.
With `COC(=O)[C@H](C)NC(=O)C(Cc1ccccc1)CP(=O)(O)[C@H](Cc1ccccc1)NC(=O)OCc1ccccc1` (some centres not stated), the fold change (FC) in [2] came to 2.2; in data set [3] it was 3.6; in data set [5] it was 2.2; in data set [6] it was 7.4. The Activity result in the data set on KP-4 [7], in the data set with KP-4 [8], in the data set on HPAF-II [9], with HPAF-II [10] and in the data set on KP-4 [11] was “Non-Toxic” each time. For the same compound, in the data set with KP-4 [4], the result was Active.
